Tested on: HEK-293T
Assay: Multiplex assay against HEK293T
Format: toxicity, cell-based
Details: human
How it was run: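 Live cells were stained at seeding with Hoechst33342, BioTracker Green Microtubule Cytoskeleton Dye, MitoTracker Red and Annexin V Alexa Fluor 680, then imaged on a CQ1 microscope at 37°C and 5% CO2 after compound addition. CellPathfinder machine-learning gating split cells into Hoechst high-intensity objects or normal cells. Normal cells were split into healthy, pyknosed or fragmented nuclei, and pyknosed cells into mitotic or apoptotic. Tubulin, mitochondrial-mass and membrane-permeability phenotypes are per cents of healthy-nucleus cells.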

[1] = 12 h, 1 µM, compound concentration 1 uM, replicate 1
[2] = 12 h, 1 µM, compound concentration 1 uM, replicate 2
[3] = 12 h, 10 µM, compound concentration 10 uM, replicate 1
[4] = 12 h, 10 µM, compound concentration 10 uM, replicate 2
[5] = 24 h, 1 µM, compound concentration 1 uM, replicate 1
[6] = 24 h, 1 µM, compound concentration 1 uM, replicate 2
[7] = 24 h, 10 µM, compound concentration 10 uM, replicate 1
[8] = 24 h, 10 µM, compound concentration 10 uM, replicate 2
[9] = 48 h, 1 µM, compound concentration 1 uM, replicate 1
[10] = 48 h, 1 µM, compound concentration 1 uM, replicate 2
[11] = 48 h, 10 µM, compound concentration 10 uM, replicate 1
[12] = 48 h, 10 µM, compound concentration 10 uM, replicate 2

Cc1sc2c(c1C)C(c1ccc(Cl)cc1)=N[C@@H](CC(=O)NCCCCCCCCNC(=O)COc1cccc3c1C(=O)N(C1CCC(=O)NC1=O)C3=O)c1nnc(C)n1-2 (stereo not given in full)
Population Apoptotic (%) [1]: 66%
Population Fragmented Nuclei (%) [1]: 5%
Population Healthy Nuclei (%) [1]: 55%
Population Hoechst High Intensity Objects (%) [1]: 9%
Population Membrane Permeable-Phenotype (%) [1]: 0%
Population Mitochondria Different-Phenotype (%) [1]: 73%
Population Mitotic Cells (%) [1]: 33%
Population Normal (%) [1]: 90%
Population Pyknosed Nuclei (%) [1]: 39%
Population Tubulin-Different-Phenotype (%) [1]: 49%
Total Cell Count [1]: 175
Population Apoptotic (%) [2]: 62%
Population Fragmented Nuclei (%) [2]: 6%
Population Healthy Nuclei (%) [2]: 69%
Population Hoechst High Intensity Objects (%) [2]: 30%
Population Mitochondria Different-Phenotype (%) [2]: 91%
Population Mitotic Cells (%) [2]: 37%
Population Normal (%) [2]: 69%
Population Pyknosed Nuclei (%) [2]: 24%
Population Tubulin-Different-Phenotype (%) [2]: 59%
Total Cell Count [2]: 205
Population Apoptotic (%) [3]: 60%
Population Fragmented Nuclei (%) [3]: 9%
Population Healthy Nuclei (%) [3]: 67%
Population Hoechst High Intensity Objects (%) [3]: 14%
Population Membrane Permeable-Phenotype (%) [3]: 0%
Population Mitochondria Different-Phenotype (%) [3]: 75%
Population Mitotic Cells (%) [3]: 39%
Population Normal (%) [3]: 85%
Population Pyknosed Nuclei (%) [3]: 23%
Population Tubulin-Different-Phenotype (%) [3]: 23%
Total Cell Count [3]: 363
Population Apoptotic (%) [4]: 53%
Population Fragmented Nuclei (%) [4]: 8%
Population Healthy Nuclei (%) [4]: 66%
Population Hoechst High Intensity Objects (%) [4]: 37%
Population Mitochondria Different-Phenotype (%) [4]: 87%
Population Mitotic Cells (%) [4]: 46%
Population Normal (%) [4]: 62%
Population Pyknosed Nuclei (%) [4]: 24%
Population Tubulin-Different-Phenotype (%) [4]: 39%
Total Cell Count [4]: 315
Population Apoptotic (%) [5]: 51%
Population Fragmented Nuclei (%) [5]: 7%
Population Healthy Nuclei (%) [5]: 61%
Population Hoechst High Intensity Objects (%) [5]: 6%
Population Membrane Permeable-Phenotype (%) [5]: 0%
Population Mitochondria Different-Phenotype (%) [5]: 58%
Population Mitotic Cells (%) [5]: 48%
Population Normal (%) [5]: 93%
Population Pyknosed Nuclei (%) [5]: 31%
Population Tubulin-Different-Phenotype (%) [5]: 22%
Total Cell Count [5]: 261
Population Apoptotic (%) [6]: 67%
Population Fragmented Nuclei (%) [6]: 6%
Population Healthy Nuclei (%) [6]: 70%
Population Hoechst High Intensity Objects (%) [6]: 30%
Population Mitochondria Different-Phenotype (%) [6]: 83%
Population Mitotic Cells (%) [6]: 32%
Population Normal (%) [6]: 69%
Population Pyknosed Nuclei (%) [6]: 23%
Population Tubulin-Different-Phenotype (%) [6]: 31%
Total Cell Count [6]: 231
Population Apoptotic (%) [7]: 52%
Population Fragmented Nuclei (%) [7]: 11%
Population Healthy Nuclei (%) [7]: 64%
Population Hoechst High Intensity Objects (%) [7]: 12%
Population Membrane Permeable-Phenotype (%) [7]: 0%
Population Mitochondria Different-Phenotype (%) [7]: 64%
Population Mitotic Cells (%) [7]: 47%
Population Normal (%) [7]: 87%
Population Pyknosed Nuclei (%) [7]: 24%
Population Tubulin-Different-Phenotype (%) [7]: 19%
Total Cell Count [7]: 397
Population Apoptotic (%) [8]: 57%
Population Fragmented Nuclei (%) [8]: 9%
Population Healthy Nuclei (%) [8]: 60%
Population Hoechst High Intensity Objects (%) [8]: 39%
Population Mitochondria Different-Phenotype (%) [8]: 86%
Population Mitotic Cells (%) [8]: 42%
Population Normal (%) [8]: 60%
Population Pyknosed Nuclei (%) [8]: 30%
Total Cell Count [8]: 346
Population Apoptotic (%) [9]: 55%
Population Fragmented Nuclei (%) [9]: 7%
Population Healthy Nuclei (%) [9]: 58%
Population Hoechst High Intensity Objects (%) [9]: 2%
Population Membrane Permeable-Phenotype (%) [9]: 0%
Population Mitochondria Different-Phenotype (%) [9]: 56%
Population Mitotic Cells (%) [9]: 44%
Population Normal (%) [9]: 97%
Population Pyknosed Nuclei (%) [9]: 33%
Population Tubulin-Different-Phenotype (%) [9]: 30%
Total Cell Count [9]: 284
Population Apoptotic (%) [10]: 67%
Population Fragmented Nuclei (%) [10]: 9%
Population Healthy Nuclei (%) [10]: 65%
Population Hoechst High Intensity Objects (%) [10]: 15%
Population Mitochondria Different-Phenotype (%) [10]: 78%
Population Mitotic Cells (%) [10]: 32%
Population Normal (%) [10]: 84%
Population Pyknosed Nuclei (%) [10]: 25%
Population Tubulin-Different-Phenotype (%) [10]: 42%
Total Cell Count [10]: 289
Population Apoptotic (%) [11]: 48%
Population Fragmented Nuclei (%) [11]: 9%
Population Healthy Nuclei (%) [11]: 55%
Population Hoechst High Intensity Objects (%) [11]: 14%
Population Membrane Permeable-Phenotype (%) [11]: 0%
Population Mitochondria Different-Phenotype (%) [11]: 51%
Population Mitotic Cells (%) [11]: 51%
Population Normal (%) [11]: 85%
Population Pyknosed Nuclei (%) [11]: 35%
Population Tubulin-Different-Phenotype (%) [11]: 17%
Total Cell Count [11]: 403
Population Apoptotic (%) [12]: 65%
Population Fragmented Nuclei (%) [12]: 15%
Population Healthy Nuclei (%) [12]: 52%
Population Hoechst High Intensity Objects (%) [12]: 31%
Population Mitochondria Different-Phenotype (%) [12]: 76%
Population Mitotic Cells (%) [12]: 34%
Population Normal (%) [12]: 69%
Population Pyknosed Nuclei (%) [12]: 31%
Population Tubulin-Different-Phenotype (%) [12]: 31%
Total Cell Count [12]: 300

Reference: ChEMBL document CHEMBL5058577, “EUbOPEN Chemogenomics Library 2 (Multiplex)” (2022)
